The sample as a whole holds a higher share of hits than the screen did.
CHOP UPR activ: activators of apoptotic CHOP UPR arm, primary screen, cell-based, CHO-CHOP luciferase reporter, luminescence, uHTS; AID 449763, 2010; activation, % at 10 µM; UPR activation; percent of tunicamycin response over DMSO baseline; actives 0.34% (n = 330,000);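 active = at 10 µM dose, activation of 40% or more, normalized to positive control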;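 also: 100% = tunicamycin at 10 µg/mL and 0% = DMSO alone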
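Material: CHO-CHOP cells, stable luciferase reporter of PERK-eIF2a-CHOP signalling; quantity: 500 reporter cells seeded per well; buffer or medium: F12 medium containing 10% fetal bovine serum; compound: one dose, 10 µM in 0.5% DMSO; incubation: 6 h compound treatment, 37 °C; measured by: Steady-Glo luciferase luminescence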
CHOP inhibitor: inhibitors of CHOP promoter induction, primary screen, cell-based, unfolded protein response, luciferase reporter; AID 2732, 2010; CHO-K1 CHOP-promoter luciferase, tunicamycin-induced, 15-18 h; inhibition, % at 10 µM; actives 3.8% (n = 220,000);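 active = compounds that reduced the stress-induced luciferase reporter signal by more than about 70% of percent inhibition, limit read from the data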;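 also: 0% = tunicamycin plus vehicle and 100% = wells without tunicamycin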
NOD2 RIPK2 PPI: NOD2-RIPK2 binding disruptors in cells, primary screen, fluorescence, CHO cells, BLA complementation | Receptor-interacting serine/threonine-protein kinase 2 (Homo sapiens), O43353 | inhibition, % at 4.98 µM | actives 0.38% (n = 360,000) | CCF4 ratio; in the data active = inhibition above about 21%;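 also: 0% = vehicle only and 100% = reference blocker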
UPR XBP1 act: activators of adaptive XBP1 UPR arm, primary screen, cell-based, CHO-XBP1 luciferase reporter, luminescence, uHTS; actives 0.33% (n = 330,000); activation, % at 20 µM; IRE1-XBP1 UPR activation; percent of tunicamycin response, DMSO as zero;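 active = versus positive control, 20 µM dose yields 30% or more activation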;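 also: 100% = tunicamycin at 10 µg/mL and 0% = DMSO only wells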
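Signal: luciferase luminescence; Assay system: CHO-XBP1 luciferase reporter cells; Amount: one thousand reporter cells per well; Dosing: 20 µM single concentration, DMSO 1%; Benchmarks: high control tunicamycin 10 µg/mL final, low control DMSO vehicle only; Schedule: 6 h compound exposure at 37 °C, 5% CO2; Evaluation: percent activation relative to tunicamycin reference.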
TLR4 MyD88 comp: inhibitors of TLR4-MyD88 association in cells, primary screen, cell-based, HeLa CL3-4, BLA complementation, FRET ratio; Toll-like receptor 4 (Homo sapiens) + Myeloid differentiation primary response protein …; HeLa CL3-4 TLR4/MyD88 BLA complementation; inhibition, % at 8.4 µM; actives 0.18% (n = 200,000); AID 861, 2007; in the data active = inhibition above about 25%;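 also: 0% = vehicle and 100% = reference inhibitor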
TLR9-MyD88 inh: inhibitors of TLR9-MyD88 association in cells, primary screen, cell-based, CHO, BLA complementation, fluorescence | actives 0.21% (n = 340,000) | AID 504734, 2011 | inhibition, % at 4.98 µM | CCF4 FRET ratio | Toll-like receptor 9 (Homo sapiens) + Myeloid differentiation primary response protein …;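 active = inhibition above the mean over all tested compounds plus 3 SD, cut at about 21% in these data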;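 also: 0% = DMSO only wells and 100% = clavulanate BLA inhibitor control wells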
* = called active by the depositor; / = no result given.

SMILES | CHOP UPR activ | CHOP inhibitor | NOD2 RIPK2 PPI | UPR XBP1 act | TLR4 MyD88 comp | TLR9-MyD88 inh
CN1CCN(CC(O)c2ccccc2)CC1 (stereo not given) | 1 | 80* | / | -3 | -2 | /
COc1ccc(S(=O)(=O)n2cnc3cc(C)c(C)cc32)cc1C | 1 | 70* | -17 | -3 | 4 | -4
N=c1c2c(ncn1CCCO)Oc1c(ccc3ccccc13)C2c1ccccc1 (stereo not given) | 3 | -4 | 10 | 6 | / | 0
CCn1c(C)cc(/C=C2\NC(=O)N(CC(=O)Nc3cccc(C)c3)C2=O)c1C | 3 | 81* | 2 | 2 | -2 | 8
O=C(CSc1cccc(C(F)(F)F)c1)NC(=O)c1ccccc1 | 0 | 17 | -13 | -1 | 2 | -2
COC(=O)[C@]12CCCCC=C1N(Cc1ccccc1)C(=O)[C@H](CC(=O)NCCCCc1ccccc1)C2 | / | / | 3 | / | / | /
Cc1ccc(CC2(C)C(=O)Nc3c(Cl)cccc32)cc1 (stereo not given) | / | / | -2 | / | / | /
Cc1cc(NC(=O)CSc2nnc(NCc3ccccc3)s2)no1 | -1 | 10 | -3 | 0 | / | 1
OCCNCc1cc(Br)ccc1OCc1ccc(Cl)cc1Cl | / | 90* | 2 | / | -4 | 1
O=C(Nc1ccncc1)c1c(F)c(F)c(F)c(F)c1F | -2 | / | 0 | -2 | / | -3
O=Cc1[nH]c2ccccc2c1N(C(=O)CCl)c1ccccc1 | / | 87* | -15 | / | / | 9
Cc1cc(O)c(C(C)C)cc1C1(c2cc(C(C)C)c(O)cc2C)OC(=O)c2ccccc21 | 23 | 106* | 7 | -7 | / | -4
Cc1cc(NC(=O)c2cc(-c3ccccc3)on2)no1 | 3 | 40 | -6 | 4 | -15 | -1
O=C(OCn1ncc(Br)c(Br)c1=O)c1ccc(F)cc1 | -11 | / | 74* | -6 | 16 | 35*
COc1ccc(OC)c(Nc2nc3ccc(C)cc3n3cnnc23)c1 | 3 | / | -2 | 16 | / | 2
COc1ccc(NC(=O)C2Cc3c(-c4cccc(NC(C)=O)c4)ccnc3O2)cc1 (stereo not given) | / | / | -2 | / | / | /
O=C(COc1ccccc1)NC(=S)Nc1ccc2c3c(cccc13)CC2 | 2 | 5 | -6 | -2 | -2 | -4
O=C(Nc1nc(-c2ccccc2)cs1)C1CCCCN1S(=O)(=O)c1ccc(Cl)cc1 (stereo not given) | 0 | 70* | -7 | 7 | 12 | 5
Cc1cc(C)nc(SCC(=O)Nc2ccc(N3CCOCC3)c(Cl)c2)n1 | 2 | / | -4 | -3 | 5 | 0
COc1ccc(OC)c(NC(=O)CSc2nc3ccccc3c3nc4ccccc4n23)c1 | / | 78* | / | / | 11 | /
CN1OC[C@@H]2CN(S(=O)(=O)c3cccc(C(F)(F)F)c3)[C@H](c3ccc(N4CCCCC4)cc3)C[C@@H]21 | / | / | -15 | / | / | /
O=C(COc1ccc(Br)cc1Cl)NC1CCCCC1 | 3 | 71* | -5 | 0 | -4 | 1
COc1ccc(/C=C(\C#N)C(=O)NCCc2ccccc2)cc1OCc1ccccc1 | 0 | -1 | -9 | -2 | -6 | 0
Brc1ccc(CSc2nccn2-c2ccccc2)cc1 | -1 | 76* | 22* | 4 | -3 | 10
C[C@@H]1CN([C@H](C)CO)C(=O)CCCn2nncc2CO[C@H]1CN(C)S(=O)(=O)c1cccc(F)c1 | / | / | 5 | / | / | 5
SMILES | CHOP UPR activ | CHOP inhibitor | NOD2 RIPK2 PPI | UPR XBP1 act | TLR4 MyD88 comp | TLR9-MyD88 inh
C/C(=N\O)C(=O)OC1CC(C)CCC1C(C)C (stereo not given) | -3 | 88* | 14 | 1 | -4 | 9
CCCCc1ccc(-n2c(Cc3cccs3)n[nH]c2=S)cc1 | 0 | 77* | 0 | 5 | 7 | 0
Cc1sc2nc(C(C)C)nc(SCC(=O)NC3CC3)c2c1C | 1 | / | -4 | 3 | / | 2
CCN1CC(c2ccccc2)C(c2ccc(Cl)cc2)=N1 (stereo not given) | 0 | 79* | 3 | -1 | -1 | -9
O=C(Nc1ccc(Cl)c(Cl)c1)Nc1ccc(N2CCCC2)c(S(=O)(=O)Nc2ccccc2Cl)c1 | 19 | 79* | 4 | 5 | -5 | -2
O=c1c2nncn2c2cc(C(F)(F)F)ccc2n1CCNc1ncc(C(F)(F)F)cc1Cl | -1 | 85* | 0 | 2 | / | -3
O=c1c2[nH]c3ccccc3c2ncn1CCN1CCNCC1 | -1 | 89* | -5 | -1 | 0 | -6
CCCCCCCCNc1ncnc2ccccc12 | 8 | 81* | -11 | -4 | -1 | -10
Cc1ccc(NC2=C(C(=O)c3ccccc3)N(C)S(=O)(=O)c3ccccc32)cc1 | 0 | 95* | -11 | -3 | 6 | -7
CC(=O)Nc1ccc(NC(=O)c2ccccc2-n2cnnn2)cc1 | 2 | / | -1 | 2 | / | -1
Cc1ccc(C(=O)Nc2nc(C(N)Cc3ccc(C(F)(F)F)cc3)cs2)cc1 (stereo not given) | / | / | 9 | / | / | /
Cn1ncc(C#N)c1/N=C/N(Cc1ccccc1)Cc1ccccc1 | -1 | 89* | 1 | -2 | -21 | 1
CC1Cc2ccccc2N1c1ncnc(N)c1[N+](=O)[O-] (stereo not given) | -4 | 72* | -1 | -6 | -9 | 11
CN(C)S(=O)(=O)c1cccc(NC(=O)C2CCCN(C(=O)c3ccc(Cl)cc3)C2)c1 (stereo not given) | / | / | -11 | / | / | -2
CCOC(=O)c1cccc(NC(=O)/C=C/c2cccc([N+](=O)[O-])c2)c1 | 2 | 84* | -1 | 4 | -16 | -6
Clc1cccc(CSc2ncn(-c3ccccc3)n2)c1 | 5 | 93* | -11 | 5 | 4 | 3
CCN(CC)c1ccc2c(C)c(Cl)c(=O)oc2c1 | 3 | 18 | 15 | 1 | 16 | 8
S=c1nc(-c2ccco2)[nH][nH]1 | -2 | 74* | 14 | 0 | 0 | 10
